# Data from BindingDB's records for doi:10.1021/acs.jmedchem.0c01897 (University of Michigan, 2021).
# Biological target: Signal transducer and activator of transcription 3 (Homo sapiens, UniProt P40763)
# Assay: Inhibition of IL-6 induced STAT3 transcriptional activity in human HEK293 cells expressing SIE-luc2P preincubated for overnight followed by IL-6 stimulation and measured after 24 hr by Bio-Glo luciferase reagent based microplate reader assay
# Procedure, shortened: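 GloResponse SIE-luc2P HEK-293 cells were seeded at 10,000/well and incubated overnight. STAT3 was activated with IL6 (100 ng/ml) for 24 h, then compound was added for 24 h. Bio-Glo luciferase reagent was added and luminescence read after 5 min. IC50 from three independent experiments, mean ± SD.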
# Signal transducer and activator of transcription 3, sequence (P40763 whole entry): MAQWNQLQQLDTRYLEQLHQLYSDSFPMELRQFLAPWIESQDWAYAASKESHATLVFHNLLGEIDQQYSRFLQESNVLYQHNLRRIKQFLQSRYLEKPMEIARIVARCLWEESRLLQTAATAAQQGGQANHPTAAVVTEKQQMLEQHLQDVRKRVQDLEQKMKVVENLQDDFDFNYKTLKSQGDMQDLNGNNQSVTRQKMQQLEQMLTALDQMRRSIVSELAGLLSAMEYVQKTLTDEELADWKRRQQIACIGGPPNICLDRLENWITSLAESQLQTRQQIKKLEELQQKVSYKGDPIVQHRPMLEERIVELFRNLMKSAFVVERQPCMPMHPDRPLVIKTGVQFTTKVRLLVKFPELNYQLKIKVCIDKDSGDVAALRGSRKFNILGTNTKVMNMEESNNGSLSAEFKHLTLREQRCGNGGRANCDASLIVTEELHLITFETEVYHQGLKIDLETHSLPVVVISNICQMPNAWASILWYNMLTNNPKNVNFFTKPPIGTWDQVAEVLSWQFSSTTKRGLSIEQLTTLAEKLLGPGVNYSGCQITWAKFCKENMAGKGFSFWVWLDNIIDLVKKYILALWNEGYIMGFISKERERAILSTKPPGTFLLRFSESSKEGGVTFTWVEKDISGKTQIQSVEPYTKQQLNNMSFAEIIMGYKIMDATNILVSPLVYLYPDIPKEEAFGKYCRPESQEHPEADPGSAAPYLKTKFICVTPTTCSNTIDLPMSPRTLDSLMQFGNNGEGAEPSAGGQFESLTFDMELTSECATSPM
row,IC50 [µM],SMILES
1,15.3,O=C1CCC(N2C(=O)c3cccc(NCCNC(=O)c4cc5c(o4)C(=O)c4ccccc4C5=O)c3C2=O)C(=O)N1 (stereo not drawn)
2,4.6,O=C1CCC(N2C(=O)c3cccc(NCCCCCNC(=O)c4cc5c(o4)C(=O)c4ccccc4C5=O)c3C2=O)C(=O)N1 (stereo not drawn)
3,2.6,O=C1CCC(N2C(=O)c3cccc(NCCOCCOCCOCCNC(=O)c4cc5c(o4)C(=O)c4ccccc4C5=O)c3C2=O)C(=O)N1 (stereo not drawn)
4,2.7,O=C1CCC(N2C(=O)c3cccc(NCCOCCOCCOCCOCCNC(=O)c4cc5c(o4)C(=O)c4ccccc4C5=O)c3C2=O)C(=O)N1 (stereo not drawn)
5,2.5,O=C1CCC(N2C(=O)c3cccc(NCCOCCOCCOCCOCCOCCOCCNC(=O)c4cc5c(o4)C(=O)c4ccccc4C5=O)c3C2=O)C(=O)N1 (stereo not drawn)
6,0.9,O=C1CCC(N2C(=O)c3cccc(NCCCCCC4CCN(CCNC(=O)c5cc6c(o5)C(=O)c5ccccc5C6=O)CC4)c3C2=O)C(=O)N1 (stereo not drawn)
7,4.2,O=C1CCC(N2C(=O)c3cccc(C#CCCCNC(=O)c4cc5c(o4)C(=O)c4ccccc4C5=O)c3C2=O)C(=O)N1 (stereo not drawn)
8,5.7,O=C1CCC(N2C(=O)c3cccc(OCCCCNC(=O)c4cc5c(o4)C(=O)c4ccccc4C5=O)c3C2=O)C(=O)N1 (stereo not drawn)
9,10.9,O=C1CCC(N2Cc3c(NCCOCCOCCNC(=O)c4cc5c(o4)C(=O)c4ccccc4C5=O)cccc3C2=O)C(=O)N1 (stereo not drawn)
10,1.7,CN1C(=O)CCC(N2C(=O)c3cccc(NCCCCCC4CCN(CCNC(=O)c5cc6c(o5)C(=O)c5ccccc5C6=O)CC4)c3C2=O)C1=O (stereo not drawn)
11,11.4,Cc1ncsc1-c1ccc(CNC(=O)[C@@H]2C[C@@H](O)CN2C(=O)[C@@H](NC(=O)COCCOCCNC(=O)c2cc3c(o2)C(=O)c2ccccc2C3=O)C(C)(C)C)cc1
12,> 30,Cc1ncsc1-c1ccc(CNC(=O)[C@@H]2C[C@@H](O)CN2C(=O)[C@@H](NC(=O)COCCNC(=O)c2cc3c(o2)C(=O)c2ccccc2C3=O)C(C)(C)C)cc1
13,3.4,O=C1CCC(N2C(=O)c3ccc(NCCOCCOCCNC(=O)c4cc5c(o4)C(=O)c4ccccc4C5=O)cc3C2=O)C(=O)N1 (stereo not drawn)
